Test results as given in ChEMBL document CHEMBL4414551, “Design, Synthesis, and Biological Evaluation of Substituted 4,6-Dihydrospiro[[1,2,3]triazolo[4,5-b]pyridine-7,3'-indoline]-2',5(3H)-dione Analogues as Potent NS4B Inhibitors for the Treatment of Dengue Virus Infection” (J Med Chem, 2019).

Assays:
[1] = test system: dengue virus type 4; assay: Antiviral activity against Dengue virus 4 D4MY01-22713 infected in human HuH7 replicon cells expressing Renilla luciferase and neomycin-resistance genes assessed as reduction in viral replication incubated for 48 hrs by luciferase reporter replicon-based assay; format: functional, organism-based; conditions: D4MY01-22713, Huh-7, 48 h
Summary of the method: (§1)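 Huh7 cells stably carrying a Renilla luciferase/neomycin-resistance replicon (DENV-1 WestPac, DENV-2 NGC, DENV-3 D3MY05-34640 or DENV-4 D4MY01-22713). Cells seeded at 10k per well and incubated overnight at 37 °C, 5% CO2. Then exposed to 2-fold serial compound dilutions for 48 h, in duplicate. Luciferase read with a live-cell substrate. EC50 from four-parameter logistic fit.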

[2] = test system: dengue virus type 3; assay: Antiviral activity against Dengue virus 3 D3MY05-34640 infected in human HuH7 replicon cells expressing Renilla luciferase and neomycin-resistance genes assessed as reduction in viral replication incubated for 48 hrs by luciferase reporter replicon-based assay; format: functional, organism-based; conditions: D3MY05-34640, Huh-7, 48 h; summary of the method: as §1
[3] = test system: dengue virus type 1; assay: Antiviral activity against Dengue virus 1 WestPac infected in human HuH7 replicon cells expressing Renilla luciferase and neomycin-resistance genes assessed as reduction in viral replication incubated for 48 hrs by luciferase reporter replicon-based assay; format: functional, organism-based; conditions: Huh-7, 48 h; summary of the method: as §1
[4] = Cytotoxicity in human HuH7 replicon cells infected with Dengue virus 2 NGC assessed as reduction in cell viability incubated for 48 hrs by Cell-titer-Glo reagent based assay; design: species or system Huh-7
Summary of the method: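 Huh7 cells or Huh7 replicon cells plated, then held at 37 °C with 5% CO₂ overnight. Exposed to 2-fold serial compound dilutions for 48 h, in duplicate. Viability read with CellTiter-Glo and normalized to 0.45% DMSO wells set at 100%. CC50 from four-parameter logistic fit.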

[5] = test system: dengue virus type 2; assay: Antiviral activity against Dengue virus 2 NGC infected in human HuH7 replicon cells expressing Renilla luciferase and neomycin-resistance genes assessed as reduction in viral replication incubated for 48 hrs by luciferase reporter replicon-based assay; format: functional, organism-based; conditions: Huh-7, 48 h; summary of the method: as §1

SMILES | EC50 [1] [µM] | EC50 [2] [nM] | EC50 [3] [µM] | CC50 at 48 h [4] [µM] | EC50 [5] [nM]
C[C@@H](c1ccc(Cl)cc1)n1nnc2c1NC(=O)C[C@]21C(=O)N(CCO)c2ccc(Cl)cc21 | > 5 | 10 | > 5 | > 10 | 37
CC(C)N1C(=O)[C@]2(CC(=O)N(C(C)C)c3c2nnn3[C@@H](C)c2ccc(Cl)cc2)c2cc(Cl)ccc21 | 3 | 1500 | 3.8 | > 10 | > 10000
C[C@@H](c1ccc(Cl)cc1)n1nnc2c1NC(=O)C[C@]21C(=O)N(Cc2ccc(F)cc2)c2ccc(Cl)cc21 | 10 | 48 | 5 | > 10 | 160
C[C@@H](c1ccc(Cl)cc1)n1nnc2c1NC(=O)C[C@]21C(=O)N(CCCCN2CCCCC2)c2ccc(Cl)cc21 | > 5 | 78 | > 5 | > 10 | 350
C[C@@H](c1ccc(Cl)cc1)n1nnc2c1NC(=O)C[C@]21C(=O)N(CCCCCCCCN(C)C)c2ccc(Cl)cc21 | > 5 | 42 | > 5 | > 10 | 490
C[C@@H](c1ccc(Cl)cc1)n1nnc2c1NC(=O)C[C@]21C(=O)N(Cc2cccc(F)c2)c2ccc(Cl)cc21 | > 5 | 51 | 10 | > 10 | 290
C[C@@H](c1ccc(Cl)cc1)n1nnc2c1NC(=O)C[C@]21C(=O)N(CCC(C)(C)C)c2ccc(Cl)cc21 | 3.9 | 82 | 1.1 | > 10 | 870
C[C@@H](c1ccc(Cl)cc1)n1nnc2c1NC(=O)C[C@]21C(=O)N(Cc2ccccn2)c2ccc(Cl)cc21 | > 5 | 3 | > 5 | > 10 | 20
C[C@@H](c1ccc(Cl)cc1)n1nnc2c1NC(=O)C[C@]21C(=O)N(Cc2cc(C(C)(C)C)cc(C(C)(C)C)c2)c2ccc(Cl)cc21 | 4.9 | 5900 | 4.6 | > 10 | > 10000
C[C@@H](c1ccc(Cl)cc1)n1nnc2c1NC(=O)C[C@]21C(=O)N(CCCCCCN(C)C)c2ccc(Cl)cc21 | > 5 | 66 | 1.5 | > 10 | 900
C[C@@H](c1ccc(Cl)cc1)n1nnc2c1NC(=O)C[C@]21C(=O)N(Cc2cccnc2)c2ccc(Cl)cc21 | > 5 | 21 | 3.2 | > 10 | 29
CCCCCCCCCCN1C(=O)[C@]2(CC(=O)Nc3c2nnn3[C@@H](C)c2ccc(Cl)cc2)c2cc(Cl)ccc21 | 7.3 | 1200 | 3.4 | > 10 | > 10000
C#CCN1C(=O)[C@]2(CC(=O)Nc3c2nnn3[C@@H](C)c2ccc(Cl)cc2)c2cc(Cl)ccc21 | > 5 | 3 | > 5 | > 10 | 69
C[C@@H](c1ccc(Cl)cc1)n1nnc2c1NC(=O)C[C@]21C(=O)N(CCCCCl)c2ccc(Cl)cc21 | > 5 | 19 | > 5 | > 10 | 73
CCCCN1C(=O)[C@]2(CC(=O)Nc3c2nnn3[C@@H](C)c2ccc(Cl)cc2)c2cc(Cl)ccc21 | > 5 | 18 | 1.3 | > 10 | 75
CNCCN1C(=O)[C@]2(CC(=O)Nc3c2nnn3[C@@H](C)c2ccc(Cl)cc2)c2cc(Cl)ccc21 | > 5 | 22 | > 5 | > 10 | 120

SMILES | EC50 [1] [µM] | EC50 [2] [nM] | EC50 [3] [µM] | CC50 at 48 h [4] [µM] | EC50 [5] [nM]
C[C@@H](c1ccc(Cl)cc1)n1nnc2c1NC(=O)C[C@]21C(=O)N(CCN2CCC2)c2ccc(Cl)cc21 | > 5 | 7 | > 5 | > 10 | 67
CCOC(CN1C(=O)[C@]2(CC(=O)Nc3c2nnn3[C@@H](C)c2ccc(Cl)cc2)c2cc(Cl)ccc21)OCC | > 5 | 76 | > 5 | > 10 | 290
CCN1C(=O)[C@]2(CC(=O)Nc3c2nnn3[C@@H](C)c2ccc(Cl)cc2)c2cc(Cl)ccc21 | > 5 | 6 | 2.5 | > 10 | 24
C[C@@H](c1ccc(Cl)cc1)n1nnc2c1NC(=O)C[C@]21C(=O)N(CCN2CCCC2)c2ccc(Cl)cc21 | > 5 | 6 | > 5 | > 10 | 38
C[C@@H](c1ccc(Cl)cc1)n1nnc2c1NC(=O)C[C@]21C(=O)N(Cc2ccc(Cl)c(F)c2)c2ccc(Cl)cc21 | 5.1 | 290 | 1.5 | > 10 | 4000
COC(=O)CN1C(=O)C[C@]2(C(=O)Nc3ccc(Cl)cc32)c2nnn([C@@H](C)c3ccc(Cl)cc3)c21 | > 10 | 2700 | > 10 | > 10 | > 10000
C[C@@H](c1ccc(Cl)cc1)n1nnc2c1NC(=O)C[C@]21C(=O)N(Cc2ccc(Cl)nc2)c2ccc(Cl)cc21 | > 5 | 6 | > 5 | > 10 | 78
C[C@@H](c1ccc(Cl)cc1)n1nnc2c1NC(=O)C[C@]21C(=O)N(CCN2CCN(C)CC2)c2ccc(Cl)cc21 | > 5 | 30 | > 5 | > 10 | 300
C[C@@H](c1ccc(Cl)cc1)n1nnc2c1NC(=O)C[C@]21C(=O)N(CCCCCCCCCCN(C)C)c2ccc(Cl)cc21 | 3.5 | 98 | 2.7 | > 10 | 3500
C[C@@H](c1ccc(Cl)cc1)n1nnc2c1NC(=O)C[C@]21C(=O)N(CCN2CCOCC2)c2ccc(Cl)cc21 | > 5 | 17 | > 5 | > 10 | 75
CC(C)N1C(=O)[C@]2(CC(=O)Nc3c2nnn3[C@@H](C)c2ccc(Cl)cc2)c2cc(Cl)ccc21 | > 5 | 9 | 5.7 | > 10 | 23
C[C@@H](c1ccc(Cl)cc1)n1nnc2c1NC(=O)C[C@]21C(=O)N(CCN(C)CCS(C)(=O)=O)c2ccc(Cl)cc21 | > 5 | 18 | > 5 | > 10 | 77
C[C@@H](c1ccc(Cl)cc1)n1nnc2c1NC(=O)C[C@]21C(=O)N(CCCCCCCCBr)c2ccc(Cl)cc21 | – | – | – | > 10 | > 5000
C[C@@H](c1ccc(Cl)cc1)n1nnc2c1NC(=O)C[C@]21C(=O)N(CC(=O)O)c2ccc(Cl)cc21 | – | – | – | > 10 | 2400
C[C@@H](c1ccc(Cl)cc1)n1nnc2c1NC(=O)C[C@]21C(=O)N(CCCCCCBr)c2ccc(Cl)cc21 | – | – | – | > 10 | 3000
